# Hits are enriched below; roughly 2.5% of the tested compounds scored in any of these assays.
# TRPC6 act: activates the mouse TRPC6 cation channel. B-score at 10 µM. HEK293-TRPC6 membrane potential dye fluorescence; hits give high values. Q61143. 310,000 compounds, 0.13% hits;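 active = B-score of the integrated fluorescence ratio above library mean plus 3 SD, and starting fluorescence ratio within library mean plus 5 SD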;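 note: higher score means more depolarization so channel activation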
# Target sequence (Q61143 whole entry, looked up): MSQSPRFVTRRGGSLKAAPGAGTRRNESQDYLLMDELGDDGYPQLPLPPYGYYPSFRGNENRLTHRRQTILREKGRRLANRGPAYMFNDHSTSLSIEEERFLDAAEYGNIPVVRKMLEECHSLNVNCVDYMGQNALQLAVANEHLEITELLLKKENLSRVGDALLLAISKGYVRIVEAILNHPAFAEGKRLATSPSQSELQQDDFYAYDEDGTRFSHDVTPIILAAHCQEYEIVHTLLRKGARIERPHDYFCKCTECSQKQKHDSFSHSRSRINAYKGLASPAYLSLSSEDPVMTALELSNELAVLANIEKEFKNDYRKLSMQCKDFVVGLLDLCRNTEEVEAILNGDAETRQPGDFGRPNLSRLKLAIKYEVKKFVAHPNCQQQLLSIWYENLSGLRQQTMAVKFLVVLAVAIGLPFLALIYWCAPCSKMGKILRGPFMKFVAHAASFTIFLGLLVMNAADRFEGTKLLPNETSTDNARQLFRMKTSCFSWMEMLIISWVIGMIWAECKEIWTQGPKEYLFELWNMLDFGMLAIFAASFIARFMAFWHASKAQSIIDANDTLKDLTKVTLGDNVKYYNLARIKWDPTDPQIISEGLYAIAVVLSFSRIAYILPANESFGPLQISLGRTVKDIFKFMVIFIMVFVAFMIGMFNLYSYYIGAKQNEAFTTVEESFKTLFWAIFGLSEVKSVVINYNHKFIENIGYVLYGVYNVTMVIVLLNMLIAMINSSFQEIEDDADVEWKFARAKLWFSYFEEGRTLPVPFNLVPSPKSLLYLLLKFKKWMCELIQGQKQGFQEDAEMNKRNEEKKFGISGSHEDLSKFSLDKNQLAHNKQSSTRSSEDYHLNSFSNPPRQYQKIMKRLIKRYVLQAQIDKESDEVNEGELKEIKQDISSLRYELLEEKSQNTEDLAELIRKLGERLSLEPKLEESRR
# TRPC6 inh: mouse TRPC6 channel inhibition; Q61143; HEK293-TRPC6, membrane potential dye, ACh-evoked depolarization; hits give low values; B-score at 10 µM; 310,000 compounds, 1.1% hits; AID 2553;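 active = B-score under library mean minus 3 SD, initial fluorescence not abnormally high, positive integrated signal ratio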;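 note: B-score derived from integrated fluorescence ratio over the kinetic read; more negative B-score means stronger inhibition of depolarization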
# TRPC4 inh: TRPC4 (mouse) channel inhibition; Q9QUQ5; HEK293 TRPC4beta/mu-opioid, DAMGO-evoked Fluo4 calcium flux; hits give low values; B-score at 10 µM; 300,000 compounds, 0.39% hits; AID 2247;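 active = B-score over 3 SD under the library average, no early fluorescence shift, positive overall ratio signal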
#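 Material: HEK293 cells with stable TRPC4beta plus mu-opioid receptor expression; probe or stimulus: DAMGO in two steps, submaximal then maximal; technique: Fluo4 calcium fluorescence by kinetic imaging, 5 s 1 Hz baseline; measure: integrated fluorescence ratio relative to baseline, converted to per-well B score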
# Platelet DG rel: modulates dense granule release in human platelets. human platelet-rich plasma, SFLLRN dense granule ATP release, luminescence. inhibition, %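 (compounds screened at 7.5 µM in platelet-rich plasma)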. 300,000 compounds, 0.22% hits. AID 1663;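 active = mean replicate score, as percent of positive control, at or above 50; inconclusive = mean below 50 but at least one replicate at or above 50; inactive = mean and every replicate below 50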
# TRPC4 agonist: TRPC4 (mouse) channel activation. Q9QUQ5. HEK293 TRPC4beta/mu-opioid, Fluo4 calcium fluorescence; hits give high values. B-score at 10 µM. 310,000 compounds, 0.49% hits. AID 2237;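 active = B-score above 5 SD of library B-scores, and initial fluorescence ratio not above library mean plus 5 SD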;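 note: positive B-score marks a calcium rise read as TRPC4 activation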
#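 System – HEK293 cells stably co-expressing mouse TRPC4beta and mu-opioid receptor · Signal – Fluo4 calcium-sensitive dye fluorescence, kinetic, 1 Hz baseline · Benchmarks – buffer (low) and maximal DAMGO (high) · Read-out – B score of integrated fluorescence ratio per well · Incubation – dye loading 45 min room temperature, 110 s kinetic read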
# TRPC4 PAM: allosterically enhances the mouse TRPC4 cation channel; Q9QUQ5; HEK293 TRPC4beta/mu-opioid, DAMGO EC20, Fluo-4 Ca2+ flux; hits give high values; B-score at 10 µM; 310,000 compounds, 0.42% hits; AID 2227;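 active = B-score of calcium response area above 5 SD of library B-scores, with initial fluorescence ratio within 5 SD of library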;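 note: B-score of integrated fluorescence ratio over time as area under calcium response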
# * marks the source's active call; other numbers are inactive results; i = inactive; u = inconclusive; x = not tested or not shown.
SMILES,TRPC6 act,TRPC6 inh,TRPC4 inh,Platelet DG rel,TRPC4 agonist,TRPC4 PAM
CCCC1Cc2nc(N3CCCCC3)c(C#N)cc2CO1 (configuration not stated),i,i,i,5,i,10*
CCC1CCCCN1S(=O)(=O)c1ccc(NC(=O)c2nc(S(C)(=O)=O)ncc2Cl)cc1 (configuration not stated),i,i,i,19,i,i
COCCC(=O)N1CCC(Oc2ccc(C(=O)N(C)C3CCCCC3)cc2)CC1,i,i,i,-12,i,i
COC(=O)CCC(=O)N1CCCC(N2CCN(c3cccc(C(F)(F)F)c3)CC2)C1 (configuration not stated),i,i,i,0,i,i
O=C(COC(=O)/C=C/c1ccco1)NCc1ccc2c(c1)OCO2,i,i,i,-17,i,i
CCOc1cccc(OCCCNCCCOC)c1,i,i,i,-9,i,11*
COc1cc2c(cc1OC)-c1cc(N3CCCCCC3)nc(=O)n1CC2,i,i,i,54*,i,i
CN1CCC(CNC(=O)Nc2ccccc2)(c2ccccc2)CC1,i,i,i,0,172*,i
COc1ccc(CN(C2CCCCC2C)S(=O)(=O)c2ccc(S(=O)(=O)N(C)C)cc2)cc1OC (configuration not stated),i,i,i,-6,i,23*
O=C1CCN(CCc2ccccc2)CCN1[C@H](COc1ccccc1)Cc1ccccc1,i,i,x,3,67*,i
Cc1cc(C)cc(N(CC(=O)NC2CCCCC2)C(=O)c2csnn2)c1,i,i,i,-2,i,i
COc1ccc(-n2c(C)c(C(C)=O)c(C(C)=O)c2C)cc1OC,i,i,i,53*,i,i
NS(=O)(=O)c1ccc(CCNC(=O)COC(=O)CCSc2ccc(Cl)cc2)cc1,i,i,i,-57,i,i
O=C(Nc1nc2ccccc2[nH]1)c1ccccc1F,i,i,i,87*,i,i
COc1ccccc1C(=O)NNC(=S)NC(=O)c1sc2ccccc2c1Cl,i,i,-8*,-5,48*,i
O=C(O)c1cc(-c2ccc(/C=c3\sc4nc5ccc(Br)cc5n4c3=O)o2)ccc1Cl,40*,i,i,-1,i,i
Cc1nc2ccccc2n1CC(O)COc1ccccc1Cl (configuration not stated),i,i,-7*,-4,i,i
CCC(C)C(NC(=O)OCc1ccccc1)C(=O)NCC(c1ccccc1)N(C)C (configuration not stated),i,i,-5*,0,i,i
COCCNc1ccc(-c2nn(C)c(=O)c3ccccc23)cc1[N+](=O)[O-],i,i,i,-3,i,i
COc1ccc(-c2c(C)[nH]n3c(=O)c(Cc4ccccc4)c(C)nc23)cc1,i,i,-6*,1,i,i
Nc1nonc1OCCN1CCN(c2ccc([N+](=O)[O-])c3cccnc23)CC1,i,i,i,2,93*,23*
O=C(C[n+]1ccccc1)c1ccc(-c2ccccc2)cc1,i,i,i,2,i,i
CCOC(=O)c1cc(=O)n(Cc2ccccc2C)c2ccccc12,i,i,i,-3,i,15*
COc1ccc(CNCCc2ccc([N+](=O)[O-])cc2)c(OC)c1OC,i,i,i,5,81*,i
CN1CCN(c2cc3c(c4c2[nH]c2ccccc24)C(=O)CC(C)(C)C3)CC1,i,i,i,-4,79*,i
SMILES,TRPC6 act,TRPC6 inh,TRPC4 inh,Platelet DG rel,TRPC4 agonist,TRPC4 PAM
CCCn1c2ccc(F)cc2c2nnc(NN)nc21,i,i,i,9,i,11*
COc1ccccc1/C=N/Nc1nccnc1Cl,i,i,i,68*,i,i
COc1ccccc1N1CCN(C2CCCN(Cc3ccc(Cl)cc3)C2)CC1 (configuration not stated),i,i,i,-1,i,i
O=C(COc1ccc(S(=O)(=O)N2CCCC2)cc1Cl)N1CCN(c2ccccc2)CC1,i,i,i,-12,i,10*
O=C(Nc1ccc(NC(=O)c2ccccc2Cl)nc1)c1ccco1,i,i,i,1,i,i
O=C(CCC1CCCC1)c1c(O)c2ccccc2oc1=O,i,i,i,-3,193*,i
Cc1ccc(C2(CCNCc3ccc(N(C)C)cc3)CCOC(C(C)C)C2)cc1 (configuration not stated),i,i,i,5,111*,i
Cc1ccc(-c2cnn(-c3ccccc3)c2N)cc1,i,i,i,52*,i,i
CCCCN(CC)CCNC(=O)CCC(=O)Nc1ccc2nc(N3CCN(C)CC3)cc(C)c2c1,i,i,i,-3,118*,i
COc1ccccc1NC(=O)COC(=O)c1ccccc1C(=O)N1CCN(c2ccccc2)CC1,i,i,i,1,i,11*
O=c1[nH]c2ccc(NCc3ccc(OCc4ccccc4Cl)cc3)cc2[nH]1,i,i,i,2,i,i
COc1ccc(C(CNC(=O)C2CCN(S(=O)(=O)c3ccc(F)cc3)CC2)N(C)C)cc1 (configuration not stated),i,i,i,11,137*,i
COc1ccc([N+](=O)[O-])cc1N(CC(O)CN(CC(C)C)CC(C)C)S(=O)(=O)c1ccccc1 (configuration not stated),i,i,i,-9,i,i
CCn1cc(C(=O)N2CCCC2)c(=O)c2cc(S(=O)(=O)N3CCOCC3)ccc21,i,i,i,-13,i,i
CCNC(=S)NNC(=O)c1cc(-c2ccc(OC)cc2)nc2ccccc12,i,i,i,111*,i,i
O=C(COC(=O)c1ccccn1)Nc1nc(-c2cccc([N+](=O)[O-])c2)cs1,i,i,i,2,i,i
C=CCn1c(SCc2ccccc2Cl)nnc1-c1sc2nc(C)cc(C)c2c1N,i,i,i,0,i,i
O=C(N/N=C/c1ccsc1)c1ccc2ccccc2n1,i,i,i,10,i,17*
O=C(Nc1cc([N+](=O)[O-])ccc1N1CCCC1)c1ccccc1,i,i,i,12,i,i
O=C1CC2(CCN(S(=O)(=O)c3ccccc3F)CC2)Oc2ccccc21,i,i,i,7,i,30*
